Experimental findings from ChEMBL document CHEMBL4145570, “Structures and Biological Evaluation of Monoterpenoid Glycosides from the Roots of Paeonia lactiflora” (J Nat Prod, 2018) are described below.

Series [1] has as its system RAW264.7. Briefly: Antiinflammatory activity in mouse RAW264.7 cells assessed as inhibition of LPS-induced NO production at 60 uM relative to control. The class given is functional.
For series [2], the system named is RAW264.7. In words: Antiinflammatory activity in mouse RAW264.7 cells assessed as inhibition of LPS-induced NO production at 80 uM relative to control. The class given is functional.
The test system of series [3] is RAW264.7. In words: Antiinflammatory activity in mouse RAW264.7 cells assessed as inhibition of LPS-induced NO production at 10 uM relative to control. The class given is functional.
Series [4] relates to RAW264.7. In words: Antiinflammatory activity in mouse RAW264.7 cells assessed as inhibition of LPS-induced NO production at 20 uM relative to control. The class given is functional.
The subject of series [5] is RAW264.7. Briefly: Antiinflammatory activity in mouse RAW264.7 cells assessed as inhibition of LPS-induced NO production. In kind it is functional, cell-based. In outline:
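NO release measured in LPS-stimulated RAW264.7 macrophages alongside an unstimulated control group; IC50 derived; dexamethasone as positive control.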

Series [6] relates to A2780. Briefly: Cytotoxicity against human A2780 cells assessed as decrease in cell viability at 10 uM after 24 hrs by MTT assay. In kind it is functional, cell-based.
Series [7] has as its system BGC-823. Briefly: Cytotoxicity against human BGC823 cells assessed as decrease in cell viability at 10 uM after 24 hrs by MTT assay. The class given is functional, cell-based.
Series [8] has as its system Peritoneal macrophage. In words: Inhibition of LPS-induced TNFalpha secretion in C57BL6J mouse peritoneal macrophages at 10 uM after 24 hrs. The class given is functional, cell-based.
Series [9] relates to Bel-7402. In words: Cytotoxicity against human Bel7402 cells assessed as decrease in cell viability at 10 uM after 24 hrs by MTT assay. In kind it is functional, cell-based.
For series [10], the system named is HepG2. In words: Protection against acetaminophen-induced cell injury in human HepG2 cells at 10 uM after 24 hrs by MTT assay. In kind it is functional, cell-based.
Series [11] relates to HCT-8. Briefly: Cytotoxicity against human HCT8 cells assessed as decrease in cell viability at 10 uM after 24 hrs by MTT assay. The class given is functional, cell-based.
The target of series [12] is T1, Tyrosine-protein phosphatase non-receptor type 1 (Homo sapiens) (UniProt P18031).
T1 sequence (whole entry): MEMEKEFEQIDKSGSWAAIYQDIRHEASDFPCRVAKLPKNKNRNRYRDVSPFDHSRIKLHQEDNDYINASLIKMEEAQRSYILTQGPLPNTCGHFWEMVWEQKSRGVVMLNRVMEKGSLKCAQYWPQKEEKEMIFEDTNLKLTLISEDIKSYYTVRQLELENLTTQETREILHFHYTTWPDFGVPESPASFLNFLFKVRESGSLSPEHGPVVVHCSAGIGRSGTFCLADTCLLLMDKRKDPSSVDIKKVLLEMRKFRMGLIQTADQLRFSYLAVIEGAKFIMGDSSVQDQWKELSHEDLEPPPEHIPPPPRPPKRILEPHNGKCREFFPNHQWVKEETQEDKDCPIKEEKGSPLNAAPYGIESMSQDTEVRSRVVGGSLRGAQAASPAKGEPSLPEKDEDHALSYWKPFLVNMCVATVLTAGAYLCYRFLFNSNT
Briefly: Inhibition of PTP1B (unknown origin) at 10 uM.

Series [13] relates to RAW264.7. Briefly: Cytotoxicity against mouse RAW264.7 cells up to 100 uM. The class given is cell-based. In outline:
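Viability assessed in LPS-stimulated RAW264.7 macrophages during the NO-production assay, at concentrations up to 100 μM.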

Series [14] relates to A549. In words: Cytotoxicity against human A549 cells assessed as decrease in cell viability at 10 uM after 24 hrs by MTT assay. In kind it is functional, cell-based.
The test system of series [15] is RAW264.7. Briefly: Antiinflammatory activity in mouse RAW264.7 cells assessed as inhibition of LPS-induced NO production at 40 uM relative to control. In kind it is functional.

The source made the active and inactive calls. No cut-off for these calls is given here. Where only a bound is given, the exact number is not on record here.

Turning to `C[C@]1(C(=O)OC[C@H]2O[C@@H](O[C@]34CC5C3(COC(=O)c3ccccc3)[C@H]3O[C@]5(O)C[C@]4(C)O3)[C@H](O)[C@@H](O)[C@@H]2O)[C@@H]2CC[C@@H](CO)[C@H]1C2`, in series [1], the inhibition at 60 µM was found to be 39.5%. Also, the inhibition at 80 µM in [2] came to 40.7%. In addition, in series [3], the inhibition at 10 µM amounted to 19.7%. For the same molecule, in series [4], the inhibition at 20 µM came to 20.9%. For the same molecule, the IC50 in series [5] was greater than 100 µM. Besides, the outcome in series [6], in series [7], in [9], in series [10], in [11] and in series [14] was inactive. For the same molecule, the inhibition result in [8] and in series [12] was “inactive” in each case. The Activity result in series [13] was “Non-Toxic”. In series [15], the inhibition at 40 µM was found to be 22.1%.

On to `C[C@]12CC(=O)[C@H]3C[C@@]1(O[C@@H]1O[C@H](CO)[C@@H](O)[C@H](O)[C@H]1O)O[C@@H](O2)[C@H]3COC(=O)c1ccccc1`, for which, in series [1], the inhibition at 60 µM is 49.9%. For the same molecule, the inhibition at 80 µM in series [2] is 61%. The inhibition at 10 µM in series [3] came to 28%. The inhibition at 20 µM in series [4] stood at 29.6%. Further, the IC50 in [5] was 60.1 µM. In addition, the result in series [6], in series [7], in [9], in series [10], in [11] and in [14] was inactive. Moreover, the inhibition result in series [8] and in series [12] was “inactive” in each case. Further, the Activity result in series [13] is “Non-Toxic”. In addition, in [15], the inhibition at 40 µM was found to be 34.9%.

`CC12C(=O)O[C@@]3(C)C[C@@H](O)[C@H]1C[C@]23O[C@@H]1O[C@H](COC(=O)c2ccccc2)[C@@H](O)[C@H](O)[C@H]1O`: the inhibition at 60 µM in series [1] came to 34.8%. In series [2], the inhibition at 80 µM was found to be 39.4%. Moreover, in [3], the inhibition at 10 µM was found to be 19.1%. The inhibition at 20 µM in series [4] amounted to 24.4%. Besides, the IC50 in series [5] is greater than 100 µM. The outcome in [6], in series [7], in series [9], in [10], in series [11] and in [14] was inactive. The inhibition result in series [8] and in series [12] was “inactive” in each case. Moreover, the Activity entry in series [13] is reported as “Non-Toxic”. The inhibition at 40 µM in [15] is 28.2%.

For the molecule `CC1=CC(=O)[C@H]2C[C@]1(O[C@@H]1O[C@H](COC(=O)c3ccccc3)[C@@H](O)[C@H](O)[C@H]1O)C2(C)CO` (stereo partly specified), in series [1], the inhibition at 60 µM stood at 31.9%. For the same molecule, the inhibition at 80 µM in series [2] is 45%. Besides, the inhibition at 10 µM in [3] is 12.8%. The inhibition at 20 µM in series [4] stood at 16.2%. Besides, the IC50 in series [5] is greater than 100 µM. The outcome in series [6], in series [7], in series [9], in series [10], in series [11] and in [14] was inactive. Moreover, the inhibition result in [8] and in series [12] was “inactive” in each case. For the same molecule, the Activity result in series [13] is given as “Non-Toxic”. The inhibition at 40 µM in series [15] amounted to 18.3%.

With `CC(C)c1ccc(CO[C@@H]2O[C@H](CO[C@@H]3O[C@@H](C)[C@H](O)[C@@H](O)[C@H]3O)[C@@H](O)[C@H](O)[C@H]2O)cc1`, the inhibition at 60 µM in series [1] was determined as 38.7%. Also, the inhibition at 80 µM in series [2] came to 52.4%. Besides, the inhibition at 10 µM in series [3] is 22.2%. For the same molecule, the inhibition at 20 µM in series [4] amounted to 23.6%. Besides, the IC50 in [5] came to 97.5 µM. Moreover, the result in [6], in series [7], in series [9], in series [10], in [11] and in series [14] was inactive. In addition, the inhibition entry in series [8] and in series [12] was “inactive” in each case. The Activity result in [13] is listed as “Non-Toxic”. In addition, the inhibition at 40 µM in series [15] was determined as 31.1%.

As to `CC(C)=CCC/C(C)=C/C(=O)O[C@@H]1O[C@H](CO[C@@H]2O[C@@H](C)[C@H](O)[C@@H](O)[C@H]2O)[C@@H](O)[C@H](O)[C@H]1O`, the inhibition at 60 µM in series [1] turned out to be 33.4%. Further, the inhibition at 80 µM in [2] worked out at 41%. The inhibition at 10 µM in series [3] amounted to 21.4%. Besides, the inhibition at 20 µM in [4] was 21.4%. Further, in series [5], the IC50 was greater than 100 µM. In addition, the outcome in series [6], in [7], in series [9], in series [10], in series [11] and in series [14] was inactive. In addition, the inhibition entry in series [8] and in series [12] was “inactive” throughout. The Activity result in series [13] is “Non-Toxic”. For the same molecule, the inhibition at 40 µM in [15] worked out at 29.2%.

As for `CC1(C)[C@@H]2C[C@H]1[C@@H](O)C[C@@H]2C(=O)OC[C@H]1O[C@@H](O[C@]23CC4C2(COC(=O)c2ccccc2)[C@H]2O[C@]4(O)C[C@]3(C)O2)[C@H](O)[C@@H](O)[C@@H]1O`, the inhibition at 60 µM in series [1] worked out at 38.7%. The inhibition at 80 µM in series [2] stood at 40.8%. In addition, the inhibition at 10 µM in series [3] is 8.58%. Besides, the inhibition at 20 µM in series [4] worked out at 23.3%. In addition, in [5], the IC50 was greater than 100 µM. Moreover, the outcome in [6], in [7], in series [9], in series [10], in series [11] and in series [14] was inactive. Besides, the inhibition entry in series [8] and in series [12] was “inactive” in each case. In addition, in series [13], the Activity result is given as “Non-Toxic”. Moreover, the inhibition at 40 µM in series [15] amounted to 27.5%.

With `C[C@]1(C(=O)OC[C@H]2O[C@@H](O[C@]34CC5C3(COC(=O)c3ccccc3)[C@H]3O[C@]5(O)C[C@]4(C)O3)[C@H](O)[C@@H](O)[C@@H]2O)[C@@H]2CC[C@H](CO)[C@H]1C2`, the inhibition at 60 µM in series [1] was 29.3%. For the same molecule, in [2], the inhibition at 80 µM worked out at 44.6%. The inhibition at 10 µM in [3] turned out to be 16.5%. Besides, in [4], the inhibition at 20 µM was 22.8%. Moreover, the half-maximal inhibitory concentration (IC50) in [5] was greater than 100 µM. The outcome in [6], in series [7], in [9], in series [10], in series [11] and in series [14] was inactive. For the same molecule, the inhibition entry in series [8] and in series [12] was “inactive” each time. Besides, the Activity result in [13] was “Non-Toxic”. Also, the inhibition at 40 µM in series [15] turned out to be 25.8%.

Consider `CC1=CC(=O)[C@H]2C[C@@]1(O[C@@H]1O[C@H](CO)[C@@H](O)[C@H](O)[C@H]1O)C2(C)COC(=O)c1ccccc1` (stereo partly specified), for which the inhibition at 60 µM in [1] was found to be 45.9%. Further, the inhibition at 80 µM in series [2] worked out at 61.7%. Also, the inhibition at 10 µM in series [3] is 25.7%. The inhibition at 20 µM in [4] turned out to be 19.3%. In addition, the IC50 in series [5] turned out to be 64.8 µM. Besides, the result in series [6], in series [7], in [9], in [10], in [11] and in series [14] was inactive. Further, the inhibition result in series [8] and in [12] was “inactive” each time. Besides, the Activity result in [13] is reported as “Non-Toxic”. In addition, the inhibition at 40 µM in [15] was determined as 26%.

On to `C[C@@H]1C[C@H]2[C@@H]3CCC4=CC(=O)C=C[C@]4(C)[C@@]3(F)[C@@H](O)C[C@]2(C)[C@@]1(O)C(=O)CO` [DEXAMETHASONE], for which the IC50 in [5] was found to be 8.3 µM.
